The data set in a line: Toxicity liver stage against HepG2, at 10uM. The class given is cell-based. Further details: test concentration 10 uM, cell line HepG2-A16-CD81EGFP. As to conditions: human, HepG2-A16-CD81EGFP cells; read-out: INHIBITION
The essentials: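 Uninfected HepG2-A16-CD81EGFP cells, 3 × 10^3 per well, 1536-well, plated on prespotted compound at 10 μM final, parasite-free screening media added to match infected plates; puromycin 10 μM positive, DMSO 0.5% negative; run in parallel with 48 h PbLuc assay at 37 °C, 5% CO2; viability by CellTiter-Glo luminescence, normalized to controls.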
For `Cc1ccc2nc(C3CCCN3Cc3nnc(C)s3)[nH]c2c1` (stereo unspecified), the cytotoxicity at 10 µM is -2.82%.
As for `Cc1nn(C)c(N2CCOCC2)c1CN[C@@H]1c2ccccc2C[C@@H]1O`, the figure is -12.2%; as for `CNCC(=O)N1CCCCC1c1nccc(C)n1` (stereo unspecified), -15.4%.
In the case of `CCC(Nc1ncccn1)c1ccc(OC)cc1` (stereo unspecified), the cytotoxicity at 10 µM is -12.6%.
Then `Nc1nccnc1C(=O)N1CCN(Cc2cccc3ccccc23)CC1`, with -108%; and `CC(C)C1CN(c2cccc(C#N)n2)CCCN1Cc1ccc(F)cc1` (stereo unspecified), with 10%; and `Fc1cccc(N2C[C@H]3CCN(c4cccnc4)C[C@H]3C2)c1`, with 15.4%.
Then `O=C(c1coc(COc2cccc3cnccc23)n1)N1CCSCC1`, with -77.9%; and `Oc1cccc(-c2cc(CC3(N(CC4CC4)CC4CC4)COC3)no2)c1`, with 6.15%; and `CC(C(=O)Nc1cccc(C(F)(F)F)c1)N(C)CCN1CCOCC1` (stereo unspecified), with 9.54%.
Then `O=C(NCc1cc[nH]n1)NCC(O)COc1cccc(F)c1` (stereo unspecified), with 10.3%; and `CC(CO)NC(=O)Nc1ccc(Cl)cc1OCC(F)(F)F` (stereo unspecified), with 5.32%.
On to `CCC(CC#N)n1ccc(C(F)(F)F)n1` (stereo unspecified), for which the cytotoxicity at 10 µM was -8.38%.
As for `CC(C)CCN1C[C@@H]2OCCN(c3ncc(F)cn3)[C@@H]2C1`, the figure is 4.91%; as for `CCOc1ncccc1NC(=O)N1CCN(CC(=O)NC)CC1`, -2.66%.
Consider `Cc1cnc(N2CCC3(CCCN3C(=O)c3ccco3)CC2)nc1`, for which the cytotoxicity at 10 µM amounted to 6.71%.
Then `Cc1ccc(CN2CCC(n3cc(CN4CCC(O)CC4)nn3)CC2)s1`, with -3.53%; and `COc1cc(CSc2nnc(C)n2CC(N)=O)ccc1SC`, with -7.91%; and `CC(CN(C)Cc1cccc(-n2cccn2)c1)C(F)(F)F` (stereo unspecified), with 1.55%.
For the molecule `CC(C)(C)c1noc(CN2CCCCC2Cn2cncn2)n1` (stereo unspecified), the cytotoxicity at 10 µM is -2.4%.
Then `Cc1cccc(NC(=O)CN(C)C(=O)c2ccc(OC(C)C)nc2)n1`, with -8.99%; and `CC(=O)c1cccc(-n2nc(C(C)=O)c(C(C)=O)c2C)c1`, with 4.45%.
As for `CC1CCN(C(=O)NCC(=O)N(C)CC(F)(F)F)C1` (stereo unspecified), the figure is 1.82%; as for `O=C(CCS(=O)(=O)C1CCCC1)NCCc1ccc2c(c1)OCCO2`, -1.29%; as for `CN1[C@@H](C(=O)NCC2CC2)C[C@@H]2CN(Cc3ccoc3)C[C@@H]21`, 3.88%.
Turning to `Cc1nc2cc(=O)[nH]n2c(C)c1CC(=O)NCc1ccoc1`, the cytotoxicity at 10 µM is -10.4%.
As for `O[C@@H]1CN(Cc2cc(Cl)cc3cccnc23)C[C@@H]1O`, the figure is 0.342%.
As for `Cc1nn(C)c2cnn(Cc3ccc(C(=O)NCC4CCCO4)o3)c12` (stereo unspecified), the figure is 9.37%; as for `CN(C)Cc1nnc(C2CCCN(Cc3ccc(Cl)s3)C2)n1C` (stereo unspecified), -11.1%.
As to `CNC(=O)Cc1noc(-c2cc3c(s2)CCC(C)(C)C3)n1`, the cytotoxicity at 10 µM worked out at 3.57%.
Then `CC(C)N(Cc1ccccn1)C(=O)CCOc1cccc(F)c1`, with 4.58%; and `Cc1csc(N2CCN(CC(=O)NC3CCOCC3)CC2C)n1` (stereo unspecified), with -7.13%; and `CC(=O)NCC1CCN(C(=O)c2c(C)[nH]c3ccc(Cl)cc23)CC1`, with 8.11%.
Then `CSCCC(NC(=O)c1ccc2ccccc2n1)C(=O)N(C)C` (stereo unspecified), with -12%; and `CC[C@H](Cn1ncc2ccccc2c1=O)NC(=O)c1cnc(C)cn1`, with 5.98%; and `CCN(Cc1cnc(C)cn1)C1CCN(c2ccccc2)C1=O` (stereo unspecified), with 4.81%.
As for `Cc1nc(N2CCC3(CCCNC3=O)C2)nc2c1CCCC2` (stereo unspecified), the figure is -4.97%; as for `CN(C)CC1(O)CCCN(C(=O)Cn2ccc3ccccc32)CC1` (stereo unspecified), -1.96%; as for `O=c1n(Cc2cccc(F)c2)nc2ncccn12`, -7.9%.
With `CCc1nc(CC)n(CC(=O)N(C)Cc2ccc(F)cc2)n1`, the cytotoxicity at 10 µM stood at 5.25%.
Then `CCOc1ncccc1NC(=O)NC1CCN(S(C)(=O)=O)CC1`, with -7.96%; and `CN1C[C@H](O)C[C@H]1c1nc(-c2ccc(OC(F)(F)F)cc2)no1`, with -12.2%; and `COCC(=O)N1CC[C@@H](O)[C@@H]1Cc1ccccc1`, with -1.26%.
As to `CCNC(=O)[C@@H]1C[C@H](NC(=O)c2ccc(C)s2)CN1Cc1ccc(C)o1`, the cytotoxicity at 10 µM is -5.39%.
As for `Cc1nc(CSCCC(=O)NCc2ccncc2)cs1`, the cytotoxicity at 10 µM was -15.6%.
As for `COc1c2ccc(C(=O)NCCCn3ncccc3=O)cc2nn1C`, the figure is 0.905%.
As to `O=C(NCc1cccnc1)C1=NOC2(CCN(C(=O)N3CCCC3)C2)C1` (stereo unspecified), the cytotoxicity at 10 µM was -4.8%.
As for `Cc1nc(CC(=O)N2CCCC(N(C)Cc3ccccc3)C2)cs1` (stereo unspecified), the figure is 9.38%; as for `CN(CCCO)C(=O)c1ccc2c(c1)nc(N1CC[C@H](O)C1)n2C`, -1.46%; as for `Cc1cccc(CN2CC[C@@H]3[C@@H]2CCN3C(=O)c2cnoc2C)n1`, -21.1%.
Then `O=C(CCn1nnc2ccccc2c1=O)N(CC1CCOC1)C1CC1` (stereo unspecified), with -8.5%.
For the molecule `CCCc1nc(C(C)(C)NC(=O)C2CC(=O)N(CC3CC3)C2)no1` (stereo unspecified), the cytotoxicity at 10 µM was -3.61%.
Then `c1cncc(-c2ncnc3c2CCN(Cc2ccsc2)CC3)c1`, with 8.74%; and `CN1C(=O)CC(c2ccncc2)C12CCN(c1ncccn1)CC2` (stereo unspecified), with -108%.
`Cn1c(Cn2cccn2)nnc1C1CCN(Cc2ccccc2Cl)CC1`: the cytotoxicity at 10 µM was -0.4%.
Then `Cc1c(CN2CCCC(n3c(=O)oc4ccccc43)C2)cnn1C` (stereo unspecified), with 6.62%; and `O=C(Nc1cnn(C2CCOCC2)c1)c1ccc2c(c1)OCO2`, with 3.07%; and `Cc1noc(C2CCN(C(=O)c3ccc(NC4CC4)nc3)CC2)n1`, with -7.1%.
As for `CCC(CNC(=O)c1ccco1)N1CCc2ccccc2C1` (stereo unspecified), the figure is 18.3%; as for `O=C1CC(c2cccs2)Cc2[nH]c(=O)ccc21` (stereo unspecified), 0.185%.
As for `Cc1cnc(C(=O)N2CCCC(c3c(C)c(=O)nc4n3CCC4)C2)cn1` (stereo unspecified), the figure is -26.5%.
Turning to `COCCN(C)C[C@@H]1CN(Cc2ccnc3ccccc23)C[C@@H]1CO`, the cytotoxicity at 10 µM is -6.33%.
Then `Cc1ccc(C(=O)N2CCN3C[C@H](Oc4cncnc4)C[C@H]3C2)cn1`, with 5.01%; and `Cc1ccc(C(=O)N2CCOc3nc(C)ccc32)c(F)c1`, with -2.71%; and `Cc1cc(C)c(CNC(=O)N2CCCC2c2cccn2C)c(=O)[nH]1` (stereo unspecified), with -2.82%.
As for `Cc1cc(CN(C)Cc2ncc(C(C)(C)C)o2)no1`, the figure is 2.58%.
Then `Cc1cc(C)n(CC2CN(Cc3nc(C4CC4)no3)CCO2)n1` (stereo unspecified), with -5.13%; and `O=C(c1ccoc1)N1CCc2ncc(Cn3cccn3)n2CC1`, with 6.9%; and `CS(=O)(=O)NC[C@]12COC[C@H]1CN(C(=O)c1ccccc1)C2`, with 1.44%.
For `CS(=O)(=O)N1CCN(c2cc(N3CCCC3CO)ncn2)CC1` (stereo unspecified), the cytotoxicity at 10 µM turned out to be 3.51%.
As for `Cc1nc(CN2C(=O)CC[C@@H]3[C@H]2CCN3C2CCOC2)cs1` (stereo partly specified), the figure is -141%.
Turning to `CN1CCOC(c2cncc(CCC(N)=O)n2)C1` (stereo unspecified), the cytotoxicity at 10 µM is -2.86%.
As for `Cc1cnn(CC2CCCN2CC(=O)Nc2cc(C(C)(C)C)no2)c1` (stereo unspecified), the figure is -7.76%.
Then `O=C(Cc1ccsc1)N1CCn2cc(Cn3cncn3)nc2C1`, with -142%; and `COc1cccc(C2CCN(c3ccc4cc[nH]c4n3)C2)c1OC` (stereo unspecified), with 50.2%.
Then `Cc1cc(C(=O)N2CCCCC2c2nc(C)cs2)[nH]n1` (stereo unspecified), with -8.13%.
For the molecule `Cc1ccnc(NC(=O)c2ccc(F)c(S(=O)(=O)NC3CC3)c2)c1`, the cytotoxicity at 10 µM turned out to be 10.4%.
Then `Cc1noc(CN(C)CC2(O)CCCN(CCC3CCCCC3)C2=O)n1` (stereo unspecified), with -3.73%; and `c1ccc(CN2CCCn3nnc(COc4ccccn4)c3C2)nc1`, with 8.43%; and `O=C(NCCc1[nH]nc2c1CCCC2)C1CCCN(Cc2ccco2)C1` (stereo unspecified), with 2.72%.
Then `Cc1cccc(NC(=O)N2CCCn3cnc(CN4CCCC4)c3C2)c1`, with -12.2%.
As for `Cc1cnc(N2C[C@@H]3[C@@H](C2)OCC(=O)N3CC2CC2)nc1`, the figure is -0.357%; as for `COCc1nnc2n1CCN(Cc1ccoc1)C2`, -2.56%; as for `Cc1ncsc1CN1CC2(CCCC2)CC1=O`, -0.369%.
With `N#Cc1ccc(CN2CCNC(=O)C2c2cccs2)cc1` (stereo unspecified), the cytotoxicity at 10 µM was -2.89%.
Then `Nc1nc2c(c(NC(=O)Nc3ccccc3)n1)CCCC2`, with -9.74%; and `CC(C)=CCC1(CO)CCCN(S(C)(=O)=O)C1` (stereo unspecified), with -5.13%.
As for `OCCN1CCC2(CC1)CC(NCc1ccccn1)c1ccccc1O2` (stereo unspecified), the figure is 0.98%; as for `CCCn1ncc(CN2C[C@@H]3CCCN3C[C@H]2Cc2ccccc2)c1C`, -16.3%.
Regarding `Cc1nccn1CCCN1CCC2(CCC(=O)N(CC3CC3)C2)CC1`, the cytotoxicity at 10 µM amounted to 3.12%.
Then `Cc1ccn(-c2ccnc(N3CCN(c4ncccn4)CC3)n2)n1`, with 13.4%.
As for `COC(=O)Cn1c(=O)[nH]c2cn(-c3ccccc3)c(=O)n21`, the figure is 21.6%.
`O=C1CN(CCCNC(=O)Nc2cccc(Cl)c2F)CCN1`: the cytotoxicity at 10 µM was 15.2%.
As for `O=C(N[C@@H]1C[C@@H]2CC[C@H]1C2)C1(Oc2ccc(Cl)cc2)CCNCC1`, the figure is -5.26%; as for `Cc1cccc(-n2nc(CC(C)C)nc2CS(C)(=O)=O)c1`, 1.81%.
Then `CN(C)Cc1cn2c(n1)CN(CC1CCCC1)CC2`, with -149%.

Values taken from ChEMBL document CHEMBL4513216, “Probing the Open Global Health Chemical Diversity Library for Multistage-Active Starting Points for Next-Generation Antimalarials” (ACS Infect Dis, 2020).
